Reference: ChEMBL document CHEMBL4689842, “EUbOPEN Chemogenomics Library wave 1” (2021)
Several values for one entry are separate records, joined by “and”; a condition that tells them apart may be missing. Identical values can stand only once.

Experiments:
Format in all cases: toxicity, cell-based
Fibroblast [1] = assay: Multiplex assay against human fibroblast; conditions: 10 µM, compound concentration 10 uM
Method in brief: (§1)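 Tubulin, mitochondrial-mass and membrane-permeability phenotypes are per cents of healthy-nucleus cells. Cells were gated by CellPathfinder machine learning into Hoechst high-intensity objects or normal cells, normal cells into healthy, pyknosed or fragmented nuclei, and pyknosed cells into mitotic or apoptotic. Before that, live cells stained at seeding with Hoechst33342, BioTracker Green Microtubule Cytoskeleton Dye, MitoTracker Red and Annexin V Alexa Fluor 680 were imaged on a CQ1 microscope at 37°C and 5% CO2 after compound addition.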

HEK-293T [2] = assay: Multiplex assay against HEK293T; conditions: human, 10 µM, compound concentration 10 uM; method in brief: as §1;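 for Population Tubulin-Different-Phenotype (%): share of the cells with healthy nuclei that show this phenotype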
U2OS [3] = assay: Multiplex assay against U2OS; conditions: human, 10 µM, compound concentration 10 uM; method in brief: as §1
HEK-293T [4] = assay: Incucyte cell viability with HEK293T; conditions: human, 10 µM, compound concentration 10 uM; note: filed as whole numbers so only -1 and 0 and 1 occur
Fibroblast [5] = assay: Incucyte cell viability with human fibroblast; conditions: 10 µM, compound concentration 10 uM; note: filed as whole numbers so only -1 and 0 and 1 occur
U2OS [6] = assay: Incucyte cell viability with U2OS; conditions: human, 10 µM, compound concentration 10 uM; note: filed as whole numbers so only -1 and 0 and 1 occur
[7] = 0 h, replicate number 1, timepoint 0 hours
[8] = 6 h, replicate number 1, timepoint 6 hours
[9] = 12 h, replicate number 1, timepoint 12 hours
[10] = 18 h, replicate number 1, timepoint 18 hours
[11] = 24 h, replicate number 1, timepoint 24 hours

## COc1ccccc1-c1cc(Nc2cccc(CS(N)(=O)=O)c2)ncn1
Fibroblast [1]; 12 h, replicate 1
  Population Apoptotic (%): 70% and 60%
  Population Fragmented Nuclei (%): 24% and 28%
  Population Healthy Nuclei (%): 62% and 53%
  Population Hoechst High Intensity Objects (%): 11% and 10%
  Population Membrane Permeable-Phenotype (%): 9%
  Population Mitochondria Different-Phenotype (%): 4%
  Population Mitotic Cells (%): 29% and 39%
  Population Normal (%): 88% and 89%
  Population Pyknosed Nuclei (%): 13% and 17%
  Total Cell Count: 208 and 254
Fibroblast [1]; 12 h, replicate 2
  Population Apoptotic (%): 50% and 75%
  Population Fragmented Nuclei (%): 63% and 72%
  Population Healthy Nuclei (%): 31% and 20%
  Population Hoechst High Intensity Objects (%): 34% and 40%
  Population Membrane Permeable-Phenotype (%): 16% and 10%
  Population Mitochondria Different-Phenotype (%): 8% and 20%
  Population Mitotic Cells (%): 50% and 25%
  Population Normal (%): 65% and 59%
  Population Pyknosed Nuclei (%): 5% and 8%
  Population Tubulin-Different-Phenotype (%): 25% and 30%
  Total Cell Count: 58 and 84
Fibroblast [1]; 24 h, replicate 1
  Population Apoptotic (%): 75% and 66%
  Population Fragmented Nuclei (%): 25% and 23%
  Population Healthy Nuclei (%): 60% and 57%
  Population Hoechst High Intensity Objects (%): 14% and 10%
  Population Membrane Permeable-Phenotype (%): 7%
  Population Mitochondria Different-Phenotype (%): 4% and 11%
  Population Mitotic Cells (%): 24% and 33%
  Population Normal (%): 85% and 89%
  Population Pyknosed Nuclei (%): 14% and 19%
  Total Cell Count: 267 and 188
Fibroblast [1]; 24 h, replicate 2
  Population Apoptotic (%): 50%
  Population Fragmented Nuclei (%): 54% and 70%
  Population Healthy Nuclei (%): 40% and 26%
  Population Hoechst High Intensity Objects (%): 30% and 28%
  Population Membrane Permeable-Phenotype (%): 21% and 13%
  Population Mitochondria Different-Phenotype (%): 0%
  Population Mitotic Cells (%): 50%
  Population Normal (%): 70% and 71%
  Population Pyknosed Nuclei (%): 5% and 3%
  Population Tubulin-Different-Phenotype (%): 28% and 26%
  Total Cell Count: 50 and 80
HEK-293T [2]; 12 h, replicate 1
  Population Apoptotic (%): 31% and 19%
  Population Fragmented Nuclei (%): 21% and 13%
  Population Healthy Nuclei (%): 58% and 71%
  Population Hoechst High Intensity Objects (%): 17% and 8%
  Population Membrane Permeable-Phenotype (%): 3%
  Population Mitochondria Different-Phenotype (%): 6% and 5%
  Population Mitotic Cells (%): 68% and 80%
  Population Normal (%): 82% and 91%
  Population Pyknosed Nuclei (%): 20% and 15%
  Population Tubulin-Different-Phenotype (%): 5% and 3%
  Total Cell Count: 577 and 663
HEK-293T [2]; 12 h, replicate 2
  Population Apoptotic (%): 8% and 20%
  Population Fragmented Nuclei (%): 11% and 9%
  Population Healthy Nuclei (%): 84% and 85%
  Population Hoechst High Intensity Objects (%): 1% and 3%
  Population Membrane Permeable-Phenotype (%): 2% and 0%
  Population Mitochondria Different-Phenotype (%): 7% and 12%
  Population Mitotic Cells (%): 91%
  Population Normal (%): 98% and 96%
  Population Pyknosed Nuclei (%): 4% and 5%
  Population Tubulin-Different-Phenotype (%): 6% and 7%
  Total Cell Count: 2027 and 1134
HEK-293T [2]; 24 h, replicate 1
  Population Apoptotic (%): 24% and 33%
  Population Fragmented Nuclei (%): 14% and 19%
  Population Healthy Nuclei (%): 76% and 63%
  Population Hoechst High Intensity Objects (%): 4% and 13%
  Population Membrane Permeable-Phenotype (%): 8%
  Population Mitochondria Different-Phenotype (%): 3% and 5%
  Population Mitotic Cells (%): 75% and 66%
  Population Normal (%): 95% and 86%
  Population Pyknosed Nuclei (%): 8% and 17%
  Population Tubulin-Different-Phenotype (%): 6%
  Total Cell Count: 801 and 590
HEK-293T [2]; 24 h, replicate 2
  Population Apoptotic (%): 11% and 13%
  Population Healthy Nuclei (%): 66% and 86%
  Population Hoechst High Intensity Objects (%): 3%
  Population Membrane Permeable-Phenotype (%): 6% and 3%
  Population Mitotic Cells (%): 88% and 86%
  Population Normal (%): 96%
  Population Pyknosed Nuclei (%): 2% and 4%
  Population Tubulin-Different-Phenotype (%): 9% and 23%
  Total Cell Count: 3407 and 1342
U2OS [3]; 12 h, replicate 1
  Population Apoptotic (%): 53% and 27%
  Population Fragmented Nuclei (%): 10% and 8%
  Population Healthy Nuclei (%): 82% and 84%
  Population Membrane Permeable-Phenotype (%): 13% and 7%
  Population Mitochondria Different-Phenotype (%): 23% and 20%
  Population Mitotic Cells (%): 46% and 72%
  Population Normal (%): 93% and 98%
  Population Pyknosed Nuclei (%): 7% and 6%
  Population Tubulin-Different-Phenotype (%): 19% and 10%
  Total Cell Count: 160 and 443
U2OS [3]; 12 h, replicate 2
  Population Apoptotic (%): 0% and 25%
  Population Fragmented Nuclei (%): 9%
  Population Healthy Nuclei (%): 75% and 86%
  Population Hoechst High Intensity Objects (%): 16% and 11%
  Population Membrane Permeable-Phenotype (%): 17% and 9%
  Population Mitochondria Different-Phenotype (%): 21%
  Population Mitotic Cells (%): 100% and 75%
  Population Normal (%): 83% and 88%
  Population Tubulin-Different-Phenotype (%): 12% and 34%
  Total Cell Count: 138 and 311
U2OS [3]; 24 h, replicate 1
  Population Apoptotic (%): 68% and 25%
  Population Healthy Nuclei (%): 79% and 93%
  Population Hoechst High Intensity Objects (%): 3% and 2%
  Population Membrane Permeable-Phenotype (%): 16% and 7%
  Population Mitochondria Different-Phenotype (%): 30% and 18%
  Population Mitotic Cells (%): 31% and 75%
  Population Normal (%): 96% and 97%
  Population Tubulin-Different-Phenotype (%): 22%
  Total Cell Count: 230 and 545
U2OS [3]; 24 h, replicate 2
  Population Apoptotic (%): 62% and 50%
  Population Healthy Nuclei (%): 63% and 91%
  Population Mitochondria Different-Phenotype (%): 33% and 31%
  Population Mitotic Cells (%): 37% and 50%
  Population Normal (%): 78% and 93%
  Population Tubulin-Different-Phenotype (%): 23% and 33%
  Total Cell Count: 157 and 384
HEK-293T [4]; [7]
  Growth Rate: 0
HEK-293T [4]; [8]
  Growth Rate: 0
HEK-293T [4]; [9]
  Growth Rate: 0
HEK-293T [4]; [10]
  Growth Rate: 0
HEK-293T [4]; [11]
  Growth Rate: 0
Fibroblast [5]; [7]
  Growth Rate: 0
Fibroblast [5]; [8]
  Growth Rate: 0
Fibroblast [5]; 6 h, replicate number 2, timepoint 6 hours
  Growth Rate: 1
Fibroblast [5]; [9]
  Growth Rate: 0
Fibroblast [5]; [10]
  Growth Rate: 0
Fibroblast [5]; [11]
  Growth Rate: 0
U2OS [6]; [7]
  Growth Rate: 0
U2OS [6]; [8]
  Growth Rate: 0
U2OS [6]; [9]
  Growth Rate: 0
U2OS [6]; [10]
  Growth Rate: 0
U2OS [6]; [11]
  Growth Rate: 0
